Assay outcomes as filed in PubChem BioAssay.
PLCb3 inh: human PLC-beta3 inhibitors, primary screen, biochemical, fluorescence; 1-phosphatidylinositol 4,5-bisphosphate phosphodiesterase beta-3 (Homo sapiens), Q01970; 0.18% of 370,000 active; AID 720704, 2013; Purified PLC-beta3, fluorogenic substrate; inhibition, % at 12.2 µM; in the data active = inhibition above about 11%;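 note: 0% = median of compound wells on plate and 100% = full blocker control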
ASAP1 inh: inhibitors of human ASAP1 ArfGAP activity, primary screen, biochemical, fluorescence polarization; ASAP1-stimulated ARF1 GTP hydrolysis, GDP FP detection; inhibition, % at 16.5 µM; 0.19% of 360,000 active; AID 624377, 2012; in the data active = inhibition above about 25%;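 note: 0% = vehicle with enzyme and substrate and 100% = no enzyme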
Target sequence (Q9ULH1 325-724 limits assumed): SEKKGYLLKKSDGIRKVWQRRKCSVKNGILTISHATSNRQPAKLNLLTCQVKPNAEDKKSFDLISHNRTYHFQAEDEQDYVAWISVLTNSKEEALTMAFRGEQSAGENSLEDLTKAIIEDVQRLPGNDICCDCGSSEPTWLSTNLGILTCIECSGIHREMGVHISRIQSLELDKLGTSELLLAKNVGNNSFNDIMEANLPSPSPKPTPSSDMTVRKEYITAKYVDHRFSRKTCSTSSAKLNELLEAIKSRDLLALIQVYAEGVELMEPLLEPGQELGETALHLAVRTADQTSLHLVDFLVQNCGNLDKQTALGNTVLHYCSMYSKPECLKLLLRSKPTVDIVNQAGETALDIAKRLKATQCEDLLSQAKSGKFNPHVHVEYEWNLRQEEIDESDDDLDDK
PLC-gamma1 inh: PLC-gamma1 enzyme inhibitors, primary screen, biochemical, fluorescence, purified enzyme; inhibition, % at 12.2 µM; fluorogenic substrate; 0.84% of 370,000 active; in the data active = inhibition above about 9.5%
sPLA2-III inh: human group III sPLA2 inhibitors, primary screen, biochemical, QFRET, BODIPY PC-A2 liposome substrate. Group 3 secretory phospholipase A2 (Homo sapiens), Q9NZ20. QFRET BODIPY PC-A2 liposome hydrolysis, fluorescence. inhibition, % at 12.2 µM. 0.56% of 370,000 active;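 active = inhibition above mean plus 3 SD of compounds lying within the high and low control bounds, cut at about 19% in these data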;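 note: 0% = median of test compound wells and 100% = no enzyme DMSO wells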
ARFGAP1 inhibitor: inhibitors of rat ARFGAP1 GAP activity, primary screen, biochemical, fluorescence polarization, GDP tracer; AID 651572, 2012; Arfgap1-stimulated ARF1 GTP hydrolysis, GDP FP detection; inhibition, % at 16.5 µM; 0.26% of 360,000 active; ADP-ribosylation factor GTPase-activating protein 1 (Rattus norvegicus), Q62848;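 active = inhibition above a per-plate limit, mean inhibition of low control wells plus 3 SD, cut at about 25% in these data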;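 note: 0% = DMSO wells with enzyme and 100% = wells lacking Arfgap1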
Target sequence (Q62848 1-136 limits assumed): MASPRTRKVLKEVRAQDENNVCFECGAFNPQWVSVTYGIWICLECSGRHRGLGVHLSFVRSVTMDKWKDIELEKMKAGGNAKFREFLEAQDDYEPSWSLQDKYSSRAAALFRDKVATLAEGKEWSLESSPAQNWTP
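Assay system: purified rat His6-Arfgap1 residues 1-136 (GAP domain); Reagent: human Δ17 ARF1 bound to GTP; Dosing: 16.5 µM single point, 1.26% DMSO; Times: GTP hydrolysis reaction 2 h at 25 °C; Signal: FP, GDP Alexa 633 tracer displaced from anti-GDP antibody, 620/688 nm; Measure: % inhibition from polarization.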
sPLA2 confirm: human group III sPLA2 inhibitors, confirmation, biochemical, QFRET, triplicate; shares compounds with sPLA2-III inh; recombinant hGIII-sPLA2, BODIPY PC-A2 QFRET fluorescence; inhibition, % at 12.2 µM; 34% of 2,000 active; AID 743280, 2014;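 active = mean inhibition across triplicates above the hit cutoff set in the earlier primary screen, cut at about 19% in these data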;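 note: 0% = enzyme with DMSO and 100% = DMSO wells lacking enzyme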
BODIPY interf: 535nm fluorescence optical interference, confirmation, artefact control for HGIII-sPLA2 inhibitor project, biochemical, QFRET. inhibition, % at 12.2 µM. AID 743282, 2014. 8.5% of 2,000 active. BODIPY FL product fluorescence interference. shares compounds with sPLA2-III inh;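 active = average inhibition above the solvent-only control mean plus 3 SD, cut at about 6% in these data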;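 note: 0% = DMSO with substrate plus product and 100% = DMSO with substrate alone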
535nm interf DR: 535nm fluorescence optical interference, dose response, artefact control for HGIII-sPLA2 inhibitor project, biochemical, QFRET; shares compounds with sPLA2-III inh; BODIPY FL product fluorescence interference, cell-free; IC50, µM; 240 tested, under 10 active; AID 743455, 2014;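 active = IC50 at or below 10 µM; inactive = IC50 above 10 µM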
* hit, by the source's call; · = no result shown. Most compounds without a hit are left out; they make up all but 1.9% or so of the library.

SMILES	PLCb3 inh	ASAP1 inh	PLC-gamma1 inh	sPLA2-III inh	ARFGAP1 inhibitor	sPLA2 confirm	BODIPY interf	others
S=C(Nc1ccccc1Oc1ccccc1)Nc1cccc(Cl)c1Cl	1.0	5.1	0.5	21.6*	0.5	30.1*	6.7*
Cn1cccc1CC(=O)NNC(=S)Nc1ccccc1Cl	-0.9	2.5	-1.9	25.3*	3.3	29.5*	-2.9	535nm interf DR=>122
COC(=O)[C@H](CC(C)C)N1Cc2nnn(Cc3ccccc3)c2-c2ccccc2S1(=O)=O	0.1	·	-0.1	-8.4	·	·	·
COc1ccc2ccccc2c1C=NNC(=O)c1cc(-c2ccc(C)c(C)c2)n[nH]1	-29.0	·	-20.6	-13.0	·	·	·
O=C(CNc1ccc2ccccc2c1)N/N=C/c1ccncc1	-38.0	5.3	-22.3	19.8*	10.4	12.3	-5.5
O=S1(=O)c2c(cccc2N2CCSCC2)Oc2ccccc2CN1Cc1cn(Cc2cccc(C(F)(F)F)c2)nn1	-6.5	·	-4.9	-5.8	·	·	·
COc1ccc(C(=O)NNC(=S)NC(=O)/C=C/c2cccs2)cc1	-0.1	5.0	0.1	0.3	-6.1	·	·
COc1cccc(C(=O)Nc2cccc(-c3ccc4nncn4n3)c2)c1OC	-8.2	3.5	-0.5	3.9	2.0	·	·
Cc1ccc(/C=C/C(=O)O)cc1S(=O)(=O)Nc1ccc(C(=O)O)cc1	-5.0	-15.4	4.9	8.2	-9.0	·	·
C#CCNC(=O)C[C@H]1C(=O)N(CCc2ccc(Cl)cc2)C2=CCCC[C@@]21C(=O)OCC	0.1	·	-0.3	-5.6	·	·	·
CCCNC(=O)Nc1cccc(C(=O)OC)c1	4.8	9.9	4.9	20.8*	-2.2	8.3	-5.8
COc1ccc(NC(=O)C(=O)N/N=C/c2cccnc2)c(OC)c1	-0.4	-3.5	1.3	20.0*	13.0	3.7	-7.3
C=CCN(C(=O)CNC(=O)c1ccco1)C(C(=O)NC1CCCCC1)c1ccccc1 (stereo not given)	0.3	5.4	5.0	-2.7	-7.3	·	·
COC(=O)[C@]12C[C@H](CC(=O)N3CCN(C(=O)c4ccco4)CC3)C(=O)N(CCc3ccc(OC)c(OC)c3)C1=C[C@H](C(C)(C)C)O[C@@H]2C	3.4	·	4.3	-7.9	·	·	·
O=C(NC(=S)NNC(=O)c1ccccc1O)c1ccco1	-5.8	5.3	1.0	27.6*	3.4	19.0	-4.7
CCOc1ccc(NC(=S)c2ccncc2)cc1	-5.6	-9.3	-3.7	21.7*	-4.3	4.2	-8.1
COc1ccc(OC)c2sc(NNC(=O)C3COc4ccccc4O3)nc12 (stereo not given)	-13.9	10.7	-5.3	21.4*	5.0	15.2	-1.8
Cc1ccc(S(=O)(=O)NNC(=O)c2ccncc2)cc1	-0.1	-2.3	2.9	6.9	-0.8	·	·
CCOC(=O)c1c2c(n(C)c1C)C(=O)C(=O)c1ccc(Br)cc1-2	0.2	16.9	0.9	3.0	-4.5	·	·
COc1ccc2[nH]c3c(c2c1)CCN[C@]31C(=O)N(Cc2ccccc2)c2ccccc21	3.6	·	2.0	-9.4	·	·	·
FC(F)(F)c1ccccc1CN1CCCc2nc(-c3ccccc3)ccc21	-53.9	11.9	-38.7	26.7*	8.6	6.5	-1.4
Cc1ccccc1OCC(=O)Nc1ccc2c(c1)OCO2	-2.4	5.1	1.5	22.7*	8.5	-2.1	-7.9
O=C(NC1CCCCN(Cc2cccc(C(F)(F)F)c2)C1=O)c1cccc(C(F)(F)F)c1 (stereo not given)	-6.2	·	-1.1	11.0	·	·	·
CN(C)c1ccc(N=Nc2ccccc2C(=O)OCC(=O)N(C)C2CCCCC2)cc1	4.5	10.6	2.0	2.5	3.9	·	·
CCCOc1ccc(/C=N/NC(=S)Nc2ccccc2[N+](=O)[O-])c(O)c1	2.9	-8.3	1.0	37.1*	-0.4	55.8*	12.1*
SMILES	PLCb3 inh	ASAP1 inh	PLC-gamma1 inh	sPLA2-III inh	ARFGAP1 inhibitor	sPLA2 confirm	BODIPY interf	others
FC(F)(F)c1ccccc1CN1CCCc2nc(-c3ccc(Br)cc3)ccc21	-41.5	2.2	-30.6	22.2*	3.7	13.9	4.3
NS(=O)(=O)c1ccc(N=Nc2c(O)c(C(=O)O)cc3ccccc23)cc1	-20.6	7.0	-11.9	33.0*	-11.7	24.6*	-1.9
CCC[C@H]1[C@@H](NC(=O)C#Cc2ccccc2)CC[C@@]23CCCN2C(=O)CCC[C@@H]13	2.6	·	0.6	-3.7	·	·	·
Cc1nn(C)c(-c2n[nH]c(=S)n2-c2ccccc2)c1Cl	-6.5	7.0	-3.8	25.8*	5.1	24.0*	-3.5
CCn1c(-c2nn(-c3ccccc3)ccc2=O)n[nH]c1=S	-0.2	6.9	2.7	24.3*	3.3	3.0	-2.8
C[C@H](CO)N1C[C@H](C)[C@@H](CN(C)C(=O)Nc2ccc3c(c2)OCO3)OCc2cn(nn2)CCCC1=O	-25.7	-16.7	-21.0	5.8	4.6	·	·
O=C(O)c1ccc(N2C(=O)CC(N3CCN(c4cccc(Cl)c4)CC3)C2=O)cc1 (stereo not given)	-8.5	12.1	-1.9	8.7	-10.1	·	·
CCn1c(CSCc2ccc(C)cc2)n[nH]c1=S	-5.7	1.4	0.6	29.9*	10.6	25.0*	2.5
COc1ccccc1NC(=O)OC1CCC12CCCCC2 (stereo not given)	-0.3	·	-2.5	8.8	·	·	·
Cc1csc(NC(=O)c2ccc(COc3ccccc3F)o2)n1	-12.9	·	-7.8	-9.7	·	·	·
C#CCN1CC(N(C)CCOC(=O)CC2C=CCC2)CS1(=O)=O (stereo not given)	-0.1	·	-0.9	7.4	·	·	·
S=c1[nH]c2cc(Cl)ccc2s1	-9.6	-1.2	0.9	23.8*	14.6	20.9*	0.6
O=C(O)c1ccccc1C(=O)Nc1ccc(S(=O)(=O)NC2CCCCC2)cc1	-0.5	-2.5	1.2	20.3*	-13.7	3.3	-2.8
CCOC(=O)CC1(C)Oc2cc(Cl)ccc2N1S(=O)(=O)c1ccc(C)cc1 (stereo not given)	-3.3	2.1	3.3	-7.2	3.0	·	·
